# Test results reported in PubChem BioAssay AID504383 (The Scripps Research Institute Molecular Screening Center, 2011).
# Out of some 2,500 compounds screened, about 1,200 (48%) were called active.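 Rule for the calls: active = mean activation above the low control average plus 3 SD, as set in the primary screen (cut at about 12% in these data); inactive = the rest.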 So high a share suggests a set chosen from earlier hits. The list shows a part of the results.
# Biological target: Troponin I, cardiac muscle (Homo sapiens) + Troponin T, cardiac muscle (Homo sapiens) + Troponin C, slow skeletal and cardiac muscles (Homo sapiens) (UniProt P19429+P45379+P63316)
# Assay: cardiac RTF calcium sensitivity activators, confirmation, biochemical, IANBD-TnC fluorescence, triplicate (AID 504383);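 note: 0% = DMSO at 0.472 mM calcium and 100% = DMSO at 2.9 mM calcium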
# Conditions: IANBD-labeled cardiac RTF, Ca2+ sensitivity fluorescence; at 7.2 µM; hits give high values; scaled from EC20 to saturating calcium; tested at EC20 calcium, 0.472 mM
# In short: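 Test system: labelled regulated thin filament protein complex. Dosing: single nominal compound dose of 7.2 µM. Benchmarks: EC20 and EC100 calcium wells. Read-out basis: fluorescence gain scaled between EC20 and EC100 calcium controls. Probe or stimulus: submaximal calcium at 0.472 mM (EC20). Technique: fluorescence. Times: 15 min compound exposure, 25 °C.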
row,SMILES,activation
1,CCOC(=O)/C(=C\c1ccc(N2CCC(c3ccccc3)=N2)cc1)C(C)=O,8.5% (inactive)
2,Cc1cccc(/C=N/NC(=O)C(C)Nc2cccc3ccccc23)n1 (stereo not drawn),46.1% (active)
3,CSCC(O)Cn1[nH]c(=O)c2cc(Cl)c(Cl)cc2c1=O (stereo not drawn),8.73% (inactive)
4,CN1C(=O)/C(=C\c2ccc(N(C)C)cc2)OC1=S,223% (active)
5,CC1CCN(c2ccc3c(c2)S(=O)(=O)c2cccc(C(=O)NCc4cccc(F)c4)c2C3=O)CC1,8.22% (inactive)
6,COc1cccc(/C=N/Nc2nnc(C)n2N)c1O,5.74% (inactive)
7,CC(=O)N1C(=O)C(=C2C=C(C)OC(C)=C2)c2ccccc21,62.7% (active)
8,COc1ccccc1NS(=O)(=O)c1cc(NC(=O)c2cc3ccccc3oc2=O)ccc1C,72.6% (active)
9,CCOC(=O)c1sc(-c2ccc(F)cc2)cc1NC(=O)Nc1ccccc1OC,37.5% (active)
10,O=C(COC(=O)C1(c2ccccc2F)CCCC1)Nc1ncc(C(F)(F)F)cc1Cl,4.8% (inactive)
11,CN1CC=C2C(C#N)=C(N)C(C#N)(C#N)C(c3ccsc3)C2C1 (stereo not drawn),7.36% (inactive)
12,COc1ccccc1NS(=O)(=O)c1cc(C(=O)NCCN2CCOCC2)ccc1Cl,2.55% (inactive)
13,O=C(CSc1n[nH]c(-c2cccs2)n1)N1CCOCC1,3.55% (inactive)
14,CCCN1C(=O)/C(=C\C=C2\N(CC)c3ccccc3C2(C)C)SC1=S,10.1% (inactive)
15,COc1ccc(C(=O)c2sc3nc(C)cc(-c4cccs4)c3c2N)cc1OC,4.99% (inactive)
16,O=C(O)CSc1nc2ccccc2nc1Cc1ccccc1F,413% (active)
17,CN(/N=C/c1ccc(O)cc1O)c1ncc(C(F)(F)F)cc1Cl,6.15% (inactive)
18,O/C=c1\ccc2cccc3nc(C(F)(F)F)nc1c23,5010% (active)
19,O=C1c2cccc3cccc(c23)C(=O)N1CC1CCN(S(=O)(=O)c2ccc(F)cc2)CC1,134% (active)
20,CC(=O)c1ccc(NC(=O)CN2C(=O)/C(=C/C=C/c3ccccc3)SC2=S)cc1,13.7% (active)
21,COc1ccc2c(CC(=O)N[C@@H](Cc3c[nH]c4ccccc34)C(=O)O)cc(=O)oc2c1,16.7% (active)
22,COC(=O)c1sccc1Oc1ccc(Cl)cc1N1C(=O)CCC1=O,8.17% (inactive)
23,Brc1ccc2[nH]c3nc(SCCN4CCOCC4)nnc3c2c1,6.16% (inactive)
24,Cc1ccc(CC2C(=O)N(c3ccc(C)cc3)C(=O)C2C)cc1 (stereo not drawn),7.76% (inactive)
25,O=C(NCc1cccc(F)c1)c1cccc2c1C(=O)c1ccc(N3CCCC3)cc1S2(=O)=O,8.28% (inactive)
26,Cc1c(N=C2N=C(NC(=O)Nc3ccc(Cl)cc3)c3ccccc32)c(=O)n(-c2ccccc2)n1C,58.8% (active)
27,C#CC[N+](C)(C)CCCCCCCCCC,45.3% (active)
28,C[C@H]1COc2c(N3CCN(C)CC3)c(F)cc3c(=O)c(C(=O)O)cn1c23,6.23% (inactive)
